Assay: Plasma clearance in Rhesus monkey at 0.5 mg/kg, iv by LC-MS/MS analysis
Type: ADME, organism-based, Macaca mulatta
In short: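 IV bolus in DMSO/PEG400 (1:1). Male Wistar–Hannover rats (n = 3, ~300 g): 2 mg/kg via jugular cannula, sampled 0.03–24 h. Male rhesus (n = 3): 0.5 mg/kg into saphenous or cephalic vein, sampled to 24 h. Plasma (EDTA) analysed by LC-MS/MS after acetonitrile precipitation. Non-compartmental analysis; CL = dose/AUC0-inf; t1/2 from log-linear regression of the terminal phase. Values are means.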

Cc1ccc([C@H]2C[C@@H]2COc2cc(NCc3nnc(C)s3)nc(C)n2)nc1 [MK-8189]
clearance: 9.3 mL/min/kg
